INS-1E ATP HTS: preserves ATP levels in cytokine-treated INS-1E cells; AID 488910; protection from cytokine-induced ATP loss, % at 10 µM; INS-1E cytokine-induced death, ATP luminescence, 48 h; normalised: neutral wells 0, positive control 100; hit rate 0.1% among 20,000;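 active means mean replicate protection from cytokine-induced ATP loss at least 50% and at least 75% of replicates each reaching 50%; inconclusive means meets only one of the two criteria, mean or replicate share; inactive means fails both the mean and replicate share criteria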
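Assay system – rat INS-1E insulinoma cell line · Quantity – 8000 cells per well · Buffer or medium – RPMI without phenol red, 5% FBS · Schedule – 48 h co-treatment, 10 min post-lysis read · Technique – luminescent ATP assay (CellTiter-Glo)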
A1 apoptosis 2: blocks A1, raising caspase activity. MEF A1-2A-BIM cells, caspase-Glo luminescence, 3 h; percent of clofoctol response, DMSO zero. caspase activation, % (concentration not given with the values). 24,000 tested, under 10 active. AID 2465; in the data active means caspase activation above about 5.9%; inconclusive means no clear call, values can overlap the other calls; inactive means below about 2.2%
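System: mouse embryonic fibroblasts co-expressing A1 and BIM (A1-2A-BIM), primed for A1 dependence; amount: 2500 cells/well; doses: 50 nL pinned compound; schedule: cells settled overnight, compound exposure 3 h at 37 °C, 5% CO2; detection: Caspase-Glo 3/7 luminescence, 1 h at room temperature; read-out: Caspase-3/7 activation, seen as rise in luminescence signal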
T cruzi HTS: intracellular Trypanosoma cruzi inhibition. intracellular Trypanosoma cruzi in host cells, plate reader. activity score (inhibition), % at 5.01 µM. hit rate 4.9% among 22,000. AID 651903; in the data active means activity score above about 55%; inconclusive means no clear call, values can overlap the other calls;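 further: parasites and compound incubated about four days before reading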
Of the large screens only hits and unclear results are named; the others gave an inactive call. Shown is part of a subset that was picked to be rich in hits.

C[C@@H]1CN([C@@H](C)CO)C(=O)c2cc(NC(=O)Nc3cccc4ccccc34)ccc2O[C@@H]1CN(C)S(=O)(=O)c1ccc(F)cc1	none
C[C@@H]1CCCCO[C@H](CN(C)C(=O)Nc2ccc(F)cc2)[C@H](C)CN([C@H](C)CO)C(=O)c2cc(NS(=O)(=O)c3ccccc3)ccc2O1	none (no result: INS-1E ATP HTS, T cruzi HTS)
C[C@H](CO)N1C[C@H](C)[C@H](CN(C)Cc2ccccc2)Oc2ncc(-c3cc4ccccc4o3)cc2C1=O	T cruzi HTS 59 (no result: INS-1E ATP HTS)
C[C@@H]1CN([C@@H](C)CO)C(=O)Cc2cc(NS(=O)(=O)c3ccc(Cl)cc3)ccc2O[C@@H]1CN(C)Cc1ccc(-c2ccccc2)cc1	none (no result: A1 apoptosis 2)
COc1ccc(S(=O)(=O)Nc2ccc3c(c2)C(=O)N([C@H](C)CO)C[C@@H](C)[C@H](CN(C)Cc2ccccc2)OCCCC[C@H](C)O3)cc1	none (no result: INS-1E ATP HTS, T cruzi HTS)
C[C@@H]1CN([C@@H](C)CO)C(=O)Cc2cc(NC(=O)Nc3ccccc3)ccc2O[C@@H]1CN(C)Cc1ccc(Oc2ccccc2)cc1	T cruzi HTS 81 (no result: A1 apoptosis 2)
C[C@@H]1CN([C@@H](C)CO)C(=O)c2cccc(NC(=O)Nc3ccc(C(F)(F)F)cc3)c2O[C@@H]1CN(C)Cc1ccc2c(c1)OCO2	T cruzi HTS 61
C[C@@H]1CCCCO[C@H](CN(C)CC2CCCCC2)[C@H](C)CN([C@H](C)CO)C(=O)c2cc(NC(=O)Nc3ccc(C(F)(F)F)cc3)ccc2O1	none (no result: INS-1E ATP HTS, T cruzi HTS)
COc1ccc(NC(=O)Nc2cccc3c2O[C@@H](CN(C)S(=O)(=O)c2cccs2)[C@H](C)CN([C@@H](C)CO)C3=O)cc1	none
C[C@@H]1CN([C@@H](C)CO)C(=O)c2cccc(NC(=O)c3ccncc3)c2O[C@H]1CN(C)Cc1ccc2c(c1)OCO2	T cruzi HTS 59
Cc1noc(C)c1NC(=O)N(C)C[C@@H]1OCCCC[C@@H](C)Oc2ccc(N(C)C)cc2C(=O)N([C@H](C)CO)C[C@@H]1C	none
C[C@@H]1CN([C@H](C)CO)C(=O)c2cccc(NC(=O)Nc3cccc4ccccc34)c2O[C@H]1CN(C)C(=O)Nc1ccc(C(F)(F)F)cc1	none
C[C@H](CO)N1C[C@H](C)[C@@H](CN(C)Cc2ccc(Oc3ccccc3)cc2)Oc2c(NC(=O)c3nc4ccccc4s3)cccc2C1=O	T cruzi HTS 66 (no result: A1 apoptosis 2)
CC(C)NC(=O)N(C)C[C@H]1Oc2ccc(NC(=O)Cc3ccccc3)cc2C(=O)N([C@@H](C)CO)C[C@@H]1C	none (no result: A1 apoptosis 2)
C[C@@H]1CN([C@H](C)CO)C(=O)c2cccc(NC(=O)c3ccc(-c4nccs4)cc3)c2O[C@H]1CN(C)C(=O)Nc1ccccc1	none
C[C@H]1CN([C@@H](C)CO)C(=O)Cc2cc(NC(=O)Nc3ccc(C(F)(F)F)cc3)ccc2O[C@H]1CN(C)S(=O)(=O)c1ccc(Cl)cc1	none
C[C@H](CO)N1C[C@H](C)[C@H](CN(C)Cc2ccc(Oc3ccccc3)cc2)Oc2c(NS(=O)(=O)c3ccccc3)cccc2C1=O	none
C[C@H](CO)N1C[C@H](C)[C@@H](CN(C)Cc2ccc(Cl)c(Cl)c2)Oc2c(NC(=O)Nc3ccc(C(F)(F)F)cc3)cccc2C1=O	T cruzi HTS 82
C[C@@H]1CCCCO[C@@H](CN(C)C(=O)C2CCCCC2)[C@H](C)CN([C@@H](C)CO)C(=O)c2cc(NC(=O)CCCN(C)C)ccc2O1	none (no result: INS-1E ATP HTS, T cruzi HTS)
C[C@H](CO)N1C[C@H](C)[C@H](CN(C)Cc2ccc(C(=O)Nc3ccccc3N)cc2)Oc2c(NC(=O)Nc3ccc(C(F)(F)F)cc3)cccc2C1=O	T cruzi HTS 61 (no result: A1 apoptosis 2)
C[C@@H]1CN([C@@H](C)CO)C(=O)Cc2cc(NC(=O)Nc3ccccc3)ccc2O[C@@H]1CN(C)Cc1ccc(-c2ccccc2)cc1	T cruzi HTS 62
C[C@@H]1CN([C@@H](C)CO)C(=O)Cc2cc(NC(=O)C3CC3)ccc2O[C@H]1CN(C)Cc1ccc(-c2ccccc2)cc1	none (no result: INS-1E ATP HTS, T cruzi HTS)
C[C@@H]1CN([C@@H](C)CO)C(=O)c2cccc(NC(=O)Nc3ccc(F)cc3)c2O[C@H]1CN(C)S(C)(=O)=O	none
C=CCC/C=N/NC(=O)CCCCCCC(=O)Nc1ccccc1O	none
C[C@@H]1CN([C@H](C)CO)C(=O)c2cccc(NC(=O)c3nc4ccccc4s3)c2O[C@@H]1CN(C)Cc1ccc(C(=O)Nc2ccccc2N)cc1	none (no result: INS-1E ATP HTS, T cruzi HTS)
COc1ccc(S(=O)(=O)Nc2ccc3c(c2)CC(=O)N([C@@H](C)CO)C[C@@H](C)[C@@H](CN(C)Cc2ccc(-c4ccccc4)cc2)O3)cc1	T cruzi HTS 64
C[C@H](CO)N1C[C@H](C)[C@H](CN(C)Cc2ccc(-c3ccccc3)cc2)Oc2ccc(NC(=O)C3CCCCC3)cc2CC1=O	T cruzi HTS 67 (no result: A1 apoptosis 2)
CNC[C@H]1OCCCC[C@H](C)Oc2ccc(NC(=O)c3ccncc3)cc2C(=O)N([C@H](C)CO)C[C@@H]1C	none (no result: INS-1E ATP HTS, T cruzi HTS)
COc1ccc(NC(=O)Nc2ccc3c(c2)C(=O)N([C@H](C)CO)C[C@H](C)[C@H](CN(C)C(=O)Nc2ccc(C(F)(F)F)cc2)OCCCC[C@@H](C)O3)cc1	none
Cc1ccc(S(=O)(=O)N(C)C[C@H]2OCCCC[C@@H](C)Oc3ccc(NC(=O)Nc4cccc5ccccc45)cc3C(=O)N([C@@H](C)CO)C[C@@H]2C)cc1	none (no result: INS-1E ATP HTS, T cruzi HTS)
C[C@H]1CN([C@@H](C)CO)C(=O)Cc2cc(NC(=O)Nc3ccc(C(F)(F)F)cc3)ccc2O[C@H]1CN(C)Cc1ccc(-c2ccccc2)cc1	none (no result: A1 apoptosis 2)
C[C@H]1CN([C@@H](C)CO)C(=O)c2cccc(NC(=O)Nc3cccc4ccccc34)c2O[C@@H]1CN(C)C(=O)Nc1ccc(F)cc1	none
C[C@@H]1CN([C@H](C)CO)C(=O)c2cccc(NC(=O)NC3CCCCC3)c2O[C@@H]1CN(C)Cc1ccc(Oc2ccccc2)cc1	T cruzi HTS 64
C[C@@H]1CN([C@H](C)CO)C(=O)Cc2cc(NC(=O)Nc3ccc(C(F)(F)F)cc3)ccc2O[C@@H]1CN(C)S(=O)(=O)c1ccc(F)cc1	T cruzi HTS 72
O=C1O[C@H](c2ccccc2)[C@H](c2ccccc2)N2[C@H]1[C@@H](C(=O)N1CCCCCCC1)[C@]1(C(=O)Nc3ccc(C#CC4=CCCCC4)cc31)[C@H]2c1ccc(OCCO)cc1	none (no result: INS-1E ATP HTS, T cruzi HTS)
C[C@@H]1CN([C@H](C)CO)C(=O)c2cccc(NC(=O)c3cnccn3)c2O[C@H]1CN(C)CC1CCCCC1	none (no result: A1 apoptosis 2)
C[C@H](CO)N1C[C@H](C)[C@H](CN(C)S(=O)(=O)c2ccc(F)cc2)Oc2ccc(NC(=O)Nc3ccc(C(F)(F)F)cc3)cc2C1=O	none (no result: INS-1E ATP HTS)
Cc1ccc(S(=O)(=O)Nc2ccc3c(c2)C(=O)N([C@@H](C)CO)C[C@@H](C)[C@@H](CN(C)CC2CCCCC2)OCCCC[C@H](C)O3)cc1	none (no result: INS-1E ATP HTS, T cruzi HTS)
COc1ccc(CN(C)C[C@@H]2Oc3ccc(NC(=O)Cn4cnnn4)cc3CC(=O)N([C@@H](C)CO)C[C@@H]2C)cc1	none (no result: INS-1E ATP HTS, T cruzi HTS)
C[C@@H]1CN([C@@H](C)CO)C(=O)c2cccc(NC(=O)c3ccncc3)c2O[C@@H]1CN(C)Cc1ccccc1	none (no result: A1 apoptosis 2)
C[C@@H]1CN([C@H](C)CO)C(=O)c2cccc(NC(=O)c3ccncc3)c2O[C@@H]1CN(C)Cc1ccncc1	none

Bioassay records (PubChem BioAssay)
